From ChEMBL document CHEMBL1914438, “Synthesis and biological activity of novel N-cycloalkyl-(cycloalkylaryl)-2-[(3-R-2-oxo-2H-[1,2,4]triazino[2,3-c]quinazoline-6-yl)thio]acetamides” (2011)

Columns and labels:
Type in all cases: functional
SN12C = test: Cytotoxicity against human SN12C cells assessed as cell growth at 10^-5 M after 48 hrs by SRB assay; conditions: read-out: Activity
Summary of the method: (§1)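 NCI human tumor cell line panel from nine cancer types. Each line was inoculated and preincubated 24–48 h, then exposed to a single concentration (10^-5 M) for 48 h. Growth was read by sulforhodamine B protein staining, measured spectrophotometrically. Value reported as percent growth of treated cells relative to untreated controls.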

U-251 = test: Growth inhibition of human U251 cells after 48 hrs by SRB assay; conditions: U-251, 48 h
Summary of the method: (§2)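 NCI 60-cell-line human tumor panel. Cells were inoculated and preincubated for 24–48 h, then exposed continuously to compound for 48 h. Primary screen used a single 10^-5 M concentration. Growth was measured by sulforhodamine B protein staining, read spectrophotometrically, and reported as percent growth versus untreated controls. Selected compounds were also run at five 10-fold dilutions (10^-4 to 10^-8 M) to derive GI50 from time-zero-corrected absorbances.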

Mycobacterium = test: Antibacterial activity against Mycobacterium luteum assessed as zone of inhibition at 0.1 mg/mL after 24 hrs by stiff-plate agar-diffusion method; conditions: read-out: DIZ
MDA-MB-231 = test: Cytotoxicity against human MDA-MB-231 cells assessed as cell growth at 10^-5 M after 48 hrs by SRB assay; conditions: MDA-MB-231, 48 h, read-out: Activity
Summary of the method: (§3)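 NCI 60-cell-line one-dose primary screen: cells inoculated and preincubated 24–48 h, then test agent added at a single 10^-5 M concentration for a further 48 h. Endpoint is sulforhodamine B protein staining read spectrophotometrically. Reported as percent growth relative to untreated control cells.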

NCI-H522 = test: Growth inhibition of human NCI-H522 cells after 48 hrs by SRB assay; conditions: NCI-H522, 48 h
Summary of the method: (§4)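 NCI panel of about 60 human tumor lines, 48 h continuous exposure at five 10-fold dilutions from 10^-4 to 10^-8 M. SRB protein staining was read as absorbance at time zero, in untreated controls and at each concentration. GI50 is the concentration giving 50% lower net protein increase than controls. TGI is where Ti = Tz, and LC50 is 50% protein loss versus start.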

SK-MEL-2 = test: Cytotoxicity against human SK-MEL-2 cells assessed as cell growth at 10^-5 M after 48 hrs by SRB assay; conditions: SK-MEL-2, 48 h, read-out: Activity; summary of the method: as §1
MDA-MB-435 = test: Cytotoxicity against human MDA-MB-435 cells assessed as cell growth at 10^-5 M after 48 hrs by SRB assay; conditions: MDA-MB-435, 48 h, read-out: Activity; summary of the method: as §3
Malme-3M [1] = test: Growth inhibition of human MALME-3M cells after 48 hrs by SRB assay; summary of the method: as §4
KM12 = test: Cytotoxicity against human KM12 cells assessed as cell growth at 10^-5 M after 48 hrs by SRB assay; conditions: KM12, 48 h, read-out: Activity; summary of the method: as §3
UO-31 = test: Cytotoxicity against human UO31 cells assessed as cell growth at 10^-5 M after 48 hrs by SRB assay; conditions: UO-31, 48 h, read-out: Activity; summary of the method: as §1
Malme-3M [2] = test: Cytotoxicity against human MALME-3M cells assessed as cell growth at 10^-5 M after 48 hrs by SRB assay; conditions: read-out: Activity; summary of the method: as §3
DU-145 = test: Growth inhibition of human DU145 cells after 48 hrs by SRB assay; conditions: DU-145, 48 h; summary of the method: as §4
NCI-H460 = test: Cytotoxicity against human NCI-H460 cells assessed as cell growth at 10^-5 M after 48 hrs by SRB assay; conditions: NCI-H460, 48 h, read-out: Activity; summary of the method: as §1
HT-29 = test: Growth inhibition of human HT-29 cells after 48 hrs by SRB assay; conditions: HT-29, 48 h; summary of the method: as §4
SF-268 = test: Cytotoxicity against human SF268 cells assessed as cell growth at 10^-5 M after 48 hrs by SRB assay; conditions: SF-268, 48 h, read-out: Activity; summary of the method: as §1
[3] = system: Photobacterium leiognathi; test: Antibacterial activity against Photobacterium leiognathi Sh1 assessed as inhibition of bacterial luminescence at 0.025 mg/mL after 10 mins by bioluminometry-based chronic action test; design: scale not given: the % may be the effect or the level left; conditions: in the assay text read “after 16 to 18 hrs” for “after 10 mins”
Summary of the method: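 Chronic (growth plus luminescence) test with P. leiognathi Sh1 at 10^5 cells/mL in chloride solution, compounds added in DMSO. After 10 min at 25 °C, growth medium added at 1:50 and the mix incubated 16–18 h at 30 °C. Luminescence then measured by bioluminometer as % of untreated control. Tetracycline reference.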

LOX IMVI = test: Cytotoxicity against human LOXIMVI cells assessed as cell growth at 10^-5 M after 48 hrs by SRB assay; conditions: read-out: Activity; summary of the method: as §3
BT-549 = test: Cytotoxicity against human BT549 cells assessed as cell growth at 10^-5 M after 48 hrs by SRB assay; conditions: BT-549, 48 h, read-out: Activity; summary of the method: as §3
MCF7 = test: Cytotoxicity against human MCF7 cells assessed as cell growth at 10^-5 M after 48 hrs by SRB assay; conditions: MCF7, 48 h, read-out: Activity; summary of the method: as §3
RPMI-8226 = test: Cytotoxicity against human RPMI8226 cells assessed as cell growth at 10^-5 M after 48 hrs by SRB assay; conditions: RPMI-8226, 48 h, read-out: Activity; summary of the method: as §1
SK-MEL-5 = test: Cytotoxicity against human SK-MEL-5 cells assessed as cell growth at 10^-5 M after 48 hrs by SRB assay; conditions: SK-MEL-5, 48 h, read-out: Activity; summary of the method: as §1
NCI-H23 = test: Cytotoxicity against human NCI-H23 cells assessed as cell growth at 10^-5 M after 48 hrs by SRB assay; conditions: NCI-H23, 48 h, read-out: Activity; summary of the method: as §1
PC-3 = test: Cytotoxicity against human PC3 cells assessed as cell growth at 10^-5 M after 48 hrs by SRB assay; conditions: PC-3, 48 h, read-out: Activity; summary of the method: as §1
[4] = system: Photobacterium leiognathi; test: Antibacterial activity against Photobacterium leiognathi Sh1 assessed as inhibition of bacterial luminescence at 0.1 mg/mL after 10 mins by bioluminometry-based acute action test; design: scale not given: the % may be the effect or the level left
Summary of the method: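 Marine P. leiognathi Sh1 (Azov Sea shrimp isolate) diluted in chloride solution to 10^5 cells/mL; compounds suspended in DMSO mixed with 1 mL bacterial suspension. Acute test: 10 min at 25 °C, then bioluminescence measured by bioluminometer as % of compound-free control. Tetracycline reference.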

SNB-19 = test: Growth inhibition of human SNB19 cells after 48 hrs by SRB assay; conditions: SNB-19, 48 h; summary of the method: as §2
EKVX = test: Growth inhibition of human EKVX cells after 48 hrs by SRB assay; summary of the method: as §4
[5] = read-out: pLC50 (the source's name) (converted)

CCC1C2CCC(C2)C1NC(=O)CSc1nc2ccccc2c2nc(=O)c(-c3ccc(OC)cc3)nn12 (stereo not given)
growth at 10 µM (SN12C): 57.8%
GI50 (U-251): 1 µM
CC50 (U-251; [5]): 5.75 µM
TGI (U-251; read-out: pTGI (converted)): 2.29 µM
zone of inhibition at 100 µg/mL (Mycobacterium): 0 mm
growth at 10 µM (MDA-MB-231): 22.5%
GI50 (NCI-H522): 1.35 µM
CC50 (NCI-H522; [5]): 38.9 µM
TGI (NCI-H522; read-out: pTGI (converted)): 7.94 µM
growth at 10 µM (SK-MEL-2): 56.5%
growth at 10 µM (MDA-MB-435): 58.6%
GI50 (Malme-3M [1]): 3.89 µM
CC50 (Malme-3M [1]; [5]): > 50.1 µM
TGI (Malme-3M [1]; read-out: pTGI (converted)): 24.5 µM
growth at 10 µM (KM12): 68.3%
growth at 10 µM (UO-31): -12.7%
growth at 10 µM (Malme-3M [2]): -29.2%
GI50 (DU-145): 3.16 µM
CC50 (DU-145; [5]): > 50.1 µM
TGI (DU-145; read-out: pTGI (converted)): 37.2 µM
growth at 10 µM (NCI-H460): 56%
GI50 (HT-29): 3.24 µM
CC50 (HT-29; [5]): > 50.1 µM
TGI (HT-29; read-out: pTGI): > 50.1 µM
growth at 10 µM (SF-268): 66.3%
Activity [3]: 85.3%
growth at 10 µM (LOX IMVI): 70.5%
growth at 10 µM (BT-549): 90.9%
growth at 10 µM (MCF7): 48.2%
growth at 10 µM (RPMI-8226): 47.4%
growth at 10 µM (SK-MEL-5): 59.8%
growth at 10 µM (NCI-H23): 62.8%
growth at 10 µM (PC-3): 55.1%
Activity [4]: 84%
GI50 (SNB-19): 3.47 µM
CC50 (SNB-19; [5]): > 50.1 µM
TGI (SNB-19; read-out: pTGI (converted)): 22.4 µM
GI50 (EKVX): 1.95 µM
CC50 (EKVX; [5]): > 50.1 µM
TGI (EKVX; read-out: pTGI): > 50.1 µM
